Assay [1] addresses 5-hydroxytryptamine receptor 1D (Homo sapiens, UniProt P28221). Kind of assay: Displacement of [3H]5-CT from human recombinant 5-HT1D receptor transiently expressed in HEKT cells after 90 mins by microbeta scintillation counting method. It counts as cell-based. The method, boiled down: (§1)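 Radioligand binding was run by the NIMH Psychoactive Drug Screening Program. Compounds were first screened at 10 μM. Those giving ≥50% binding were taken to full competition curves. Ki is reported as pKi from a sigmoidal curve fit of triplicate measurements in a single experiment; the error is the curve-fit error.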

Assay [2] concerns the target 5-hydroxytryptamine receptor 7 (Homo sapiens, UniProt P34969). The experiment in a line: Displacement of [3H]-LSD from human recombinant 5-HT7 receptor expressed in stable HEK cells after 90 mins by microbeta scintillation counting method. It counts as cell-based. Summed up:
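Run by NIMH Psychoactive Drug Screening Program. Otherwise, competition binding curves are generated and pKi is taken from a sigmoidal curve fit. Data are either triplicate measurements within one experiment, with the error from the fit, or the mean of repeated experiments, each run in triplicate.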

The target in assay [3] is T1, Alpha-2B adrenergic receptor (Homo sapiens, UniProt P18089).
T1 sequence (P18089 whole entry): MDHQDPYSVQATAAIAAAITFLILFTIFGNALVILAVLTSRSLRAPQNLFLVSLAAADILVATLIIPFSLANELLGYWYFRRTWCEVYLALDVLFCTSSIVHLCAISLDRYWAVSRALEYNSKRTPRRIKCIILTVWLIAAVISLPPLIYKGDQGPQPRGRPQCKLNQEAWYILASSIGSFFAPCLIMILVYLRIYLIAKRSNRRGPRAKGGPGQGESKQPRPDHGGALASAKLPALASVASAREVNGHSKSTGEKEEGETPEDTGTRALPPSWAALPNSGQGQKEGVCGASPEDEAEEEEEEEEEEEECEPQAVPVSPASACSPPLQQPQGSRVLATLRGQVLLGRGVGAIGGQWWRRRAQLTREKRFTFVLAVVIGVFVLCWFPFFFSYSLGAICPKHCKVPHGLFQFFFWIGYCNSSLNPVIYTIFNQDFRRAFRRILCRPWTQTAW
The experiment in a line: Displacement of [3H]-Rauwolscine from human recombinant adrenergic Alpha2B receptor expressed in HEKT cells after 90 mins by microbeta scintillation counting method. It counts as cell-based. Summed up: as §1

Assay [4] addresses Beta-1 adrenergic receptor (Homo sapiens, UniProt P08588). Kind of assay: Displacement of [125I]-pindolol from human recombinant adrenergic Beta1 receptor expressed in Flp-In CHO cells after 90 mins by microbeta scintillation counting method. It counts as cell-based. The method, boiled down:
(§2)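 Radioligand binding run by the NIMH Psychoactive Drug Screening Program. […] Otherwise Ki comes from sigmoidal curve fits of triplicate measurements in a single experiment, or is averaged over repeated experiments each run in triplicate.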

Assay [5] has as its target Beta-3 adrenergic receptor (Homo sapiens, UniProt P13945). Kind of assay: Displacement of [3H]-CGP12177 from human recombinant adrenergic Beta3 receptor expressed in Flp-In HEK cells after 90 mins by microbeta scintillation counting method. It counts as cell-based. The method, boiled down: as §2
For orientation: Displacement assays read how much labelled ligand stays bound in the presence of the test substance.

For assay [6], the target named is D(3) dopamine receptor (Homo sapiens, UniProt P35462). Kind of assay: Displacement of [3H]-N-methylspiperone from human recombinant dopamine D3 receptor expressed in HEKT cells after 90 mins by microbeta scintillation counting method. The format is cell-based. The method, boiled down:
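Radioligand binding run by the NIMH Psychoactive Drug Screening Program. Otherwise Ki comes from sigmoidal curve fits of triplicate measurements in a single experiment, or is averaged over repeated experiments each run in triplicate.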

Assay [7] concerns the target T2, Muscarinic acetylcholine receptor M5 (Homo sapiens, UniProt P08912).
T2 sequence (P08912 whole entry): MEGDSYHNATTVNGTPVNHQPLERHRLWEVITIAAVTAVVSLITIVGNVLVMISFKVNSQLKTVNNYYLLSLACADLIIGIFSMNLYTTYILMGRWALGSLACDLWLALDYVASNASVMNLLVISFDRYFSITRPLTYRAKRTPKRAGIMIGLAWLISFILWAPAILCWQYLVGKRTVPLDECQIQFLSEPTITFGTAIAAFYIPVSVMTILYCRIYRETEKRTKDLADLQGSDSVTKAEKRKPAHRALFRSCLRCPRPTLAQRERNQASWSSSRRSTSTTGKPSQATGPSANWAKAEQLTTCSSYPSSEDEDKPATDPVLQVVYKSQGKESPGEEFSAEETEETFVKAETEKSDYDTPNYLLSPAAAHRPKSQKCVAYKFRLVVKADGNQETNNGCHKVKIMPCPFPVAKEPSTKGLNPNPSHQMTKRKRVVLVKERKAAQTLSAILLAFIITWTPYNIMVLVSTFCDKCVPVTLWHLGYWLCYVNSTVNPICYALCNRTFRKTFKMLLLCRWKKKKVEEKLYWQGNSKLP
The experiment in a line: Displacement of [3H]-QNB/[3H]-NMS from human recombinant Muscarinic acetylcholine M5 receptor expressed in stable CHO cells after 90 mins by microbeta scintillation counting method. The format is cell-based. The method, boiled down:
as §1

The target in assay [8] is T3, Delta-type opioid receptor (Homo sapiens, UniProt P41143). The experiment in a line: Displacement of [3H]-DADLE from human recombinant DOR receptor expressed in stable HEK cells after 90 mins by microbeta scintillation counting method. The format is cell-based. The method, boiled down:
as §2

Assay [9] addresses Sigma non-opioid intracellular receptor 1 (Homo sapiens, UniProt Q99720). The experiment in a line: Displacement of [3H]-Pentazocine from human recombinant sigma1 receptor expressed in HEKT cells after 90 mins by microbeta scintillation counting method. It counts as cell-based.
Assay [10] has as its target T3, Delta-type opioid receptor. Kind of assay: Displacement of [3H]-DADLE from human recombinant DOR receptor expressed in stable HEK cells at 10 uM after 90 mins by microbeta scintillation counting method relative to control. It counts as cell-based. The method, boiled down:
as §2

The species named for assay [11] is Rattus norvegicus. The experiment in a line: Displacement of [3H]-PK11195 from PBR receptor in rat brain at 10 uM incubated for 90 mins by microbeta scintillation counting method relative to control. The format is tissue-based. Summed up: as §2
For assay [12], the target named is T4, Alpha-2A adrenergic receptor (Homo sapiens, UniProt P08913).
T4 sequence (P08913 whole entry): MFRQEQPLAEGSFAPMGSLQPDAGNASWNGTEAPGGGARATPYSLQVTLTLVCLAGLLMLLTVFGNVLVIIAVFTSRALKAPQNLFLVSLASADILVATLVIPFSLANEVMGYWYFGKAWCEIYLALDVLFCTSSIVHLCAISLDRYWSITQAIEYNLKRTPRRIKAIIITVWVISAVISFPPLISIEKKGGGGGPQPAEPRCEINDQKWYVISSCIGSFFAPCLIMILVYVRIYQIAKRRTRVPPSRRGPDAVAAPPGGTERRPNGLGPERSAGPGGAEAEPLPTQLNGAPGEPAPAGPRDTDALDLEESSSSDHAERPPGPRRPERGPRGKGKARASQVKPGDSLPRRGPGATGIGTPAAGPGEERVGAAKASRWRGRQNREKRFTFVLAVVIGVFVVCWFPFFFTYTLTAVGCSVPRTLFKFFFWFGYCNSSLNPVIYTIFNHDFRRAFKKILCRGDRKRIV
Kind of assay: Displacement of [3H]-Rauwolscine from human recombinant adrenergic Alpha2A receptor expressed in stable MDCK cells after 90 mins by microbeta scintillation counting method. It counts as cell-based. Summed up: as §1

The structures appear in SMILES notation.

As a reminder, the inhibition is how much of the control response was suppressed.

Sequence of Sigma non-opioid intracellular receptor 1 (Q99720 whole entry): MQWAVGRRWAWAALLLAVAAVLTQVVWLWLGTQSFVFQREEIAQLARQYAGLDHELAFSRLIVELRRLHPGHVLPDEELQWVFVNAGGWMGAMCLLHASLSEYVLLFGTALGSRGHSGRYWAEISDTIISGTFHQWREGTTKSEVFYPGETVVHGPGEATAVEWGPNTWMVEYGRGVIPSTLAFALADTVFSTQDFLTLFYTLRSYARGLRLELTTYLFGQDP
Sequence of 5-hydroxytryptamine receptor 1D (P28221 whole entry): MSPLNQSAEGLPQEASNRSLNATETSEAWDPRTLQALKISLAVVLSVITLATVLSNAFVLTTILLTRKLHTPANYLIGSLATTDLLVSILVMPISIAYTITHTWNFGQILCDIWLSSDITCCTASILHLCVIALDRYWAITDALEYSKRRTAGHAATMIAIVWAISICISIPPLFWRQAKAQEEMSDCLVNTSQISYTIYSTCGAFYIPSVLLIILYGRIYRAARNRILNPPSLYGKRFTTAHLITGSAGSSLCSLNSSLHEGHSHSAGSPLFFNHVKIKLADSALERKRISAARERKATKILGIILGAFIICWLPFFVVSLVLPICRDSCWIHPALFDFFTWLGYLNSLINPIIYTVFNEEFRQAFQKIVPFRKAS
Sequence of Beta-1 adrenergic receptor (P08588 whole entry): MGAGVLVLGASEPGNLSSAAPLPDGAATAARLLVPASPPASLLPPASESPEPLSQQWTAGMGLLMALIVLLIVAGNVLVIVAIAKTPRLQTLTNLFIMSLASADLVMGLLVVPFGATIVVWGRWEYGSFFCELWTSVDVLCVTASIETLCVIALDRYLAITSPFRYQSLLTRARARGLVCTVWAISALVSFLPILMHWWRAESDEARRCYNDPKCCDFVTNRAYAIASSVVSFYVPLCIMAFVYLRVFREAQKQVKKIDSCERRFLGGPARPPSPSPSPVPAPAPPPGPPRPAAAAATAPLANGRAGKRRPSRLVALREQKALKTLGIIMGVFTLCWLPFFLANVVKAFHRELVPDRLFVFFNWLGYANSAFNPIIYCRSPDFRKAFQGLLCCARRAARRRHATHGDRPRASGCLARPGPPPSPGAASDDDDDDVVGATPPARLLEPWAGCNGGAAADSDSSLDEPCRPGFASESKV
Sequence of Beta-3 adrenergic receptor (P13945 whole entry): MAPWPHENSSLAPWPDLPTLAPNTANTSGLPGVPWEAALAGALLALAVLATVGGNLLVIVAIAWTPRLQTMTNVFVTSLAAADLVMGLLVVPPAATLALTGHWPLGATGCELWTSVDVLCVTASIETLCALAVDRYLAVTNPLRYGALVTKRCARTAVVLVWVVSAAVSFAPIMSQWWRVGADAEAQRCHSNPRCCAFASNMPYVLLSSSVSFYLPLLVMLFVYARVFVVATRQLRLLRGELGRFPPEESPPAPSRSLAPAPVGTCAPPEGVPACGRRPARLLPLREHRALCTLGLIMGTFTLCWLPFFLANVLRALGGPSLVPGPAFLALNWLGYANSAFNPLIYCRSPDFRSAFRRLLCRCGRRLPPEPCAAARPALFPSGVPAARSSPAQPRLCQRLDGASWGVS
T3 sequence (P41143 whole entry): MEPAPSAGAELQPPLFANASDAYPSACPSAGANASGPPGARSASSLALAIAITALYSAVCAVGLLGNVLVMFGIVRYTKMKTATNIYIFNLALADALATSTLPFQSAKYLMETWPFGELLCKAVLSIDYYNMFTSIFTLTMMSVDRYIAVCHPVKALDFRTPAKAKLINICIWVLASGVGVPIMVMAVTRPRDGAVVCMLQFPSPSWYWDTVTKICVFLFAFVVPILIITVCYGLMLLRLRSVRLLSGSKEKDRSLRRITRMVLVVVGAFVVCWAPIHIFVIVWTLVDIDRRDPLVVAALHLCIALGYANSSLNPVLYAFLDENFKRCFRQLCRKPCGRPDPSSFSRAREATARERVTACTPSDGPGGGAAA
Sequence of D(3) dopamine receptor (P35462 whole entry): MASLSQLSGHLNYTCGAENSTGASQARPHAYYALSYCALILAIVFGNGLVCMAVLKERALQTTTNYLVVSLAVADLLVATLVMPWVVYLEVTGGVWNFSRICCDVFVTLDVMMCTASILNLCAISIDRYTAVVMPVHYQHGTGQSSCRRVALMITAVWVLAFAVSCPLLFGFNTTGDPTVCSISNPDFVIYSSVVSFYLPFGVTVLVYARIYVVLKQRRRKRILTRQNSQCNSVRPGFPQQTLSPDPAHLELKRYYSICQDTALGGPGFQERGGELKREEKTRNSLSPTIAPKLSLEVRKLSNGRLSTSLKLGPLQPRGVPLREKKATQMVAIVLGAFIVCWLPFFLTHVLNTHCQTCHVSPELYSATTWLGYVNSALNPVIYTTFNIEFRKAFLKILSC
Sequence of 5-hydroxytryptamine receptor 7 (P34969 whole entry): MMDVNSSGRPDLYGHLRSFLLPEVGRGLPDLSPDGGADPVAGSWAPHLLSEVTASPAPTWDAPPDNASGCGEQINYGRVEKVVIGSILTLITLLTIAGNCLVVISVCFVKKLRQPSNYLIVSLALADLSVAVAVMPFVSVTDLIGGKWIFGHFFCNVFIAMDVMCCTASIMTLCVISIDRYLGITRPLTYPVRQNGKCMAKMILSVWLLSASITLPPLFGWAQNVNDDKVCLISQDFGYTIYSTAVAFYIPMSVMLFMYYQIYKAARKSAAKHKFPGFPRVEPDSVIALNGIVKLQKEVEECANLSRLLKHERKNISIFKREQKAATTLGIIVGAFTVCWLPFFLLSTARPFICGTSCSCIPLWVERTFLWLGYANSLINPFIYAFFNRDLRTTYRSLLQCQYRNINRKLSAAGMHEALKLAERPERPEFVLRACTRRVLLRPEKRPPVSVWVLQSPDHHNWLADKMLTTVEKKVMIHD

As for `COc1cc(OC)c2c(c1)OC[C@@]1(C)NCC[C@@H]21` (racemic), the Ki was greater than 10 µM in assay [1]; 1.26 µM in assay [2] (read-out: pKi (converted)); greater than 10 µM in [3]; 1 µM in assay [4]; greater than 10 µM in assay [5]; greater than 10 µM in assay [6]. In addition, the Ki in assay [7] is greater than 10 µM; in assay [8], greater than 10 µM; in assay [9] (read-out: Ki), 0.044 µM. Further, the inhibition in assay [10] and in assay [11] was less than 50% each time.
As to `C[C@@]12CN(c3ccccc3)c3ccccc3[C@@H]1CCN2` (racemic), the Ki in assay [1] was greater than 10 µM; in [2] (read-out: Ki) it was 0.0063 µM; in assay [3], greater than 10 µM; in [4], 3.16 µM; in assay [5], greater than 10 µM; in assay [7], greater than 10 µM. In assay [8], the Ki is greater than 10 µM.
In the case of `CC[C@H]1c2ccccc2N(c2ccccc2)C[C@@]1(C)N` (racemic), the Ki in assay [1] was greater than 10 µM; in assay [2] (read-out: pKi (converted)), 1 µM; in assay [12] it was 0.398 µM; in assay [3], 0.398 µM; in assay [4] it was greater than 10 µM; in assay [5], 1 µM. For the same compound, the values for the Ki in assay [7], in [8] and in [9] (read-out: pKi (converted)) were greater than 10 µM, greater than 10 µM and 0.316 µM, respectively.
Turning to `CC[C@H]1c2cc(C)ccc2OC[C@@]1(C)N` (racemic), the Ki in assay [1], in assay [2] (read-out: pKi (converted)), in assay [12], in assay [3], in assay [4] and in assay [5] was greater than 10 µM each time. The Ki is greater than 10 µM in [6], greater than 10 µM in assay [7], greater than 10 µM in [8] and 1 µM in assay [9] (read-out: pKi (converted)). Besides, the inhibition in [10] and in assay [11] was less than 50% in each case.
Regarding `CC[C@H]1c2cc(OC)ccc2CC[C@@]1(C)N` (racemic), the Ki was greater than 10 µM in assay [1]; greater than 10 µM in assay [2] (read-out: pKi (converted)); 6.31 µM in assay [12]; 5.01 µM in assay [3]; greater than 10 µM in [4]; greater than 10 µM in assay [5]. The Ki in assay [6] was greater than 10 µM; in assay [7] it was greater than 10 µM; in [8] it was greater than 10 µM; in assay [9] (read-out: pKi (converted)), 0.126 µM. For the same compound, the inhibition in assay [10] and in assay [11] was less than 50% in each case.

(Values after ChEMBL document CHEMBL4304834, “3-Amino-chromanes and Tetrahydroquinolines as Selective 5-HT2B, 5-HT7, or σ1 Receptor Ligands” (ACS Med Chem Lett, 2019).)
